Assay results from ChEMBL document CHEMBL1124524, “Organic phosphorus compounds. 2. Synthesis and coronary vasodilator activity of (benzothiazolylbenzyl) phosphonate derivatives” (1989).

What follows are compounds tested on Cavia porcellus (assay: Maximum increase in the coronary flow of isolated guinea pig heart when a dose of 10 ug/heart is administered).
Format: functional
How it was run: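 Langendorff-perfused isolated guinea pig heart, with Krebs-Henseleit fluid gassed with 95% O2/5% CO2, at 34 ± 1 °C and 60 cm H2O perfusion pressure. Compound was dissolved in propylene glycol at 100 μg/mL and infused at 0.1 mL/min. Coronary flow was read by electromagnetic flowmeter before and after infusion and expressed as percentage gain; mean ± SE of five experiments.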

SMILES	Max increase in coronary flow
CCOP(=O)(CCOc1ccc(-c2nc3ccccc3s2)cc1)OCC	27.2%
CCOP(=O)(Cc1ccc(-c2nc3ccccc3o2)nc1)OCC	38.7%
CCOP(=O)(Cc1ccc(-c2nc(-c3ccccc3)c(-c3ccccc3)s2)cc1)OCC	23%
CCOP(=O)(/C=C/c1ccc(-c2nc3ccccc3s2)cc1)OCC	49.5%
CCOP(=O)(Cc1ccc(-c2nc3ccccc3s2)s1)OCC	51.1%
CCOP(=O)(CCc1ccc(-c2nc3ccccc3s2)cc1)OCC	40.7%
CCOP(=O)(Cc1ccc(-c2nc3ccccc3[nH]2)nc1)OCC	27.1%
CCOP(=O)(OCC)c1ccc(-c2nc3ccccc3s2)cc1	27.2%
CCOP(=O)(Cc1ccc(-c2nc3ccccc3s2)nc1)OCC	94%
CCOP(=O)(Cc1ccc(-c2nccs2)nc1)OCC	23.2%
CCOP(=O)(Cc1ccc(-c2nc(-c3ccccc3)cs2)cc1)OCC	60.3%
CCOP(=O)(Cc1ccc(-c2nc3ccccc3s2)cc1)OCC [FOSTEDIL]	79.9%
CCOP(=O)(Cc1cccnc1)OCC	21.4%
CCOP(=O)(OCC)OCc1ccc(-c2nc3ccccc3s2)cc1	47.7%
